From PubChem BioAssay
Shown are actives, neighbours in structure and some others; about 3.5% of the full set was active somewhere.
MrgX1 agonist – agonists of human MrgX1 receptor, primary screen, HEK293 cells, Fluo-4 calcium flux; AID 588627, 2011; hit rate 0.44% among 310,000; B-score at 10 µM; Fluo-4 calcium fluorescence, agonist mode; stronger effect = higher value; Mas-related G-protein coupled receptor member X1 (Homo sapiens), Q96LB2;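 active = calcium response B-score plate-corrected fluorescence ratio at least 3 library SD, with starting fluorescence B-score inside 5 SD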
Target sequence (Q96LB2 whole entry, looked up): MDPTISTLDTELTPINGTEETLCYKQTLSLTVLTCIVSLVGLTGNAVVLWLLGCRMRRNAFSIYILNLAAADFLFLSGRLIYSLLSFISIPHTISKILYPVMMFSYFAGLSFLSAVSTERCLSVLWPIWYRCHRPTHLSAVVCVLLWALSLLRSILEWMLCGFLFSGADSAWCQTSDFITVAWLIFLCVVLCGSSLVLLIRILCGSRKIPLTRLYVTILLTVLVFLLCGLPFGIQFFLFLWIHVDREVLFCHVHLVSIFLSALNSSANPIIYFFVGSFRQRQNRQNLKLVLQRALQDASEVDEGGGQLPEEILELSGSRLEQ
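times = overnight plating, then 30 min 37 °C plus 30 min room-temperature dye loading | assay system = stable human MrgX1 HEK293 cell line | input = fifteen thousand cells per well | signal = kinetic calcium dye fluorescence, Fluo-4 NW | dosing = compound delivered in addition one of three | read-out = B-scored fluorescence response ratio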
RGS4 inh – RGS4 inhibitors, primary screen, cell-based, HEK293 M3R inducible RGS4, calcium flux; Regulator of G-protein signaling 4 (Homo sapiens), P49798; Fluo-4 calcium flux; stronger effect = higher value; triggered by carbachol at its EC20; B-score at 10 µM; hit rate 0.45% among 310,000; AID 463165, 2010;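 active = B-score, a plate-corrected calcium signal, over three deviations above library mean, with baseline fluorescence within five deviations of library mean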;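 note: RGS4 expression induced by doxycycline in cells with stable M3 receptor; B-score is computed from the integrated fluorescence ratio over baseline after carbachol; higher B-score means a larger calcium signal and so more RGS4 inhibition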
Target sequence (P49798 whole entry, looked up): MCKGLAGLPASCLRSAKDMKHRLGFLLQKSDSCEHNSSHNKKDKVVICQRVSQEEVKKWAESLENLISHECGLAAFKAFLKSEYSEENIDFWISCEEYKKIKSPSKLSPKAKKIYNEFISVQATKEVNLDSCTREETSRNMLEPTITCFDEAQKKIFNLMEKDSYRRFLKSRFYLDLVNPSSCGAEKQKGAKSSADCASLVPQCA
RGS4 act – RGS4 potentiators or activators, primary screen, cell-based, HEK293 M3R inducible RGS4, calcium flux | hit rate 0.92% among 310,000 | carbachol calcium flux Fluo4; stronger effect = lower value | B-score at 10 µM;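 active = B-score of the integrated calcium signal more than 4 SD below the library mean, with starting fluorescence not abnormally high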;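 note: negative B-score means reduced calcium response which marks RGS4 activation or potentiation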
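Material: Inducible-RGS4 HEK293 cells carrying M3 receptor; also added: carbachol at ECmax as muscarinic agonist stimulus; incubation: compound preincubation 20 min at room temperature before agonist; signal: Fluo4-AM (2 µM) calcium-flux fluorescence, kinetic read; measure: integrated calcium ratio converted to B score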
MrgX1 allo act – positive allosteric modulators of MrgX1, primary screen, HEK293 cells, Fluo-4 calcium flux; Mas-related G-protein coupled receptor member X1 (Homo sapiens), Q96LB2; FDSS; stronger effect = higher value; B-score at 10 µM; hit rate 0.63% among 310,000; AID 588675, 2011;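 active = plate-corrected calcium response at least 3 library SD above typical, normal starting fluorescence, not activating the receptor alone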;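 note: compound read alongside a low EC10 to EC30 dose of BAM8-22 agonist; peak minus trough fluorescence over baseline measured at the second addition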
MrgX1 antag – antagonists of human MrgX1 receptor, primary screen, HEK293 cells, Fluo-4 calcium flux | hit rate 1.3% among 310,000 | AID 588676, 2011 | Mas-related G-protein coupled receptor member X1 (Homo sapiens), Q96LB2 | B-score at 10 µM | BAM8-22 antagonism; stronger effect = lower value;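 active = calcium-response B-score plate-corrected more than 3 library SD below zero, starting fluorescence within 5 deviations, no agonist response on first addition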;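 note: peak minus trough fluorescence over baseline after final BAM8-22 challenge near maximal dose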
RGS4 activ val – reduced carbachol calcium response, RGS4-induced M3R cells, confirmation, RGS4 activator project, cell-based, HEK293 M3R/RGS4 inducible, calcium flux, duplicate; shares compounds with RGS4 act; carbachol calcium flux Fluo4; inhibition, % at 10 µM; hit rate 89% among 1,100; AID 602282, 2012;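 active = inhibition above 3 SD of the buffer control wells, cut at about 41% in these data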;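 note: signal is the integrated peak-minus-minimum Fluo4 fluorescence over baseline ratio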
M3R Ca counter – counter-screen for RGS4 activators: effect in non-induced cells | HEK293 M3R non-induced RGS4, Fluo4 calcium flux; after carbachol challenge at its EC90 | inhibition, % at 10 µM | shares compounds with RGS4 act | hit rate 82% among 1,100;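 active = inhibition exceeding 3 SD of buffer-only control wells, cut at about 26% in these data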;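 note: percent drop in integrated peak-minus-baseline over baseline Fluo4 ratio after carbachol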
Of the large screens only hits and unclear results are named; the others gave an inactive call (follow-up assays come after a bar, where shown).

Cc1ccccc1CNS(=O)(=O)c1c(C(=O)N2CCCCC2)c(C)n(C)c1C	none
CC(C)NC(=O)CCc1nc2cccnc2n1-c1ccccc1	none
Cc1cccc(NS(=O)(=O)c2cc(C(=O)N3CCc4ccccc4C3)ccc2Cl)c1C	RGS4 act -8.1 | RGS4 activ val 82 | M3R Ca counter 30
CCCCn1c(-c2csc(CCC)c2)n[nH]c1=S	RGS4 act -12 | RGS4 activ val 58 | M3R Ca counter 84
CCOc1ccc(S(=O)(=O)n2cnc3cc(C)c(C)cc32)cc1	RGS4 act -9.9 | RGS4 activ val 94 | M3R Ca counter 95
Cc1ccc(OS(=O)(=O)c2c(C)nn(C)c2Cl)c(C)c1	RGS4 act -9.9 | RGS4 activ val 90 | M3R Ca counter 93
CC1(C)CC(=O)C2=C(C1)OC(N)=C(C#N)C2c1ccccc1[N+](=O)[O-] (centres undefined)	RGS4 act -11 | RGS4 activ val inactive | M3R Ca counter inactive
CCOc1ccc(CSC2=NCCN2)cc1[N+](=O)[O-]	none
COc1c(C(=O)Nc2ccc(Cc3ccncc3)cc2)ccc2ccccc12	RGS4 act -12.7 | RGS4 activ val 92.0 | M3R Ca counter 86.3
Nc1ccc2nc(-c3ccccc3)sc2c1	none
COc1ccccc1NC(=O)c1ccccc1Oc1ccccc1	RGS4 act -9.2, MrgX1 antag -5.9 | RGS4 activ val 86 | M3R Ca counter 50
O=C(COc1ccccc1)Nc1sc2c(c1C(=O)NCc1cccnc1)CCCC2	none
COC(=O)c1ccccc1NC(=O)c1cn(-c2ccc(C)c(C)c2)c(=O)c2ccccc12	RGS4 act -11.3 | RGS4 activ val 76.0 | M3R Ca counter 83.8
CCc1sc(NC(C)=O)nc1-c1ccccc1	none
Cc1cc(C)cc(C(=O)NC(CC(N)=O)c2ccc(N3CCCCCC3)c([N+](=O)[O-])c2)c1 (centres undefined)	none
CCOC(=O)C(C(C)=O)c1c(Br)c(O)c(O)c2c(C(=O)c3ccc(C)cc3)coc12 (centres undefined)	RGS4 act -9.2 | RGS4 activ val 42 | M3R Ca counter 39
CCN(CC)CCSc1nnc2c3cc(C)ccc3n(Cc3ccccc3)c2n1	RGS4 act -11 | RGS4 activ val 93 | M3R Ca counter 85
CSc1cccc(NS(=O)(=O)c2cc(Br)cnc2N)c1	RGS4 act -7.7 | RGS4 activ val 92 | M3R Ca counter 98
CC(C)CCn1c(O)c(N=NC(=O)Cn2ccc(C(F)(F)F)n2)c2ccccc21	RGS4 act -15.4 | RGS4 activ val 44.5 | M3R Ca counter 83.8
CSc1nsc(SC)c1C(=O)Nc1ccc(C(C)(C)C)cc1	RGS4 act -11.4 | RGS4 activ val 93.0 | M3R Ca counter 79.3
CCOC(=O)c1cc(NC(=O)Cc2ccc(S(=O)(=O)N3CCOCC3)s2)cc(C(=O)OCC)c1	RGS4 act -8 | RGS4 activ val 64 | M3R Ca counter 36
O=C(N=C1SCC(=O)N1c1ccccc1Cl)c1ccccc1	none (no result: MrgX1 agonist, MrgX1 allo act, MrgX1 antag)
C=CCn1c(SCC(=O)N2CCc3ccccc3C2)nc2sc(C)c(C)c2c1=O	RGS4 act -7.9 | RGS4 activ val 85 | M3R Ca counter 58
Cc1cc(C)c(OCC(=O)Nc2cccc(NC(=O)c3ccco3)c2)c(Br)c1	RGS4 act -7.8 | RGS4 activ val 90 | M3R Ca counter 52
CCN1C(=O)[C@H]2[C@@H](c3ccc(OC)cc3)N3C(=O)CN(CCOC)C(=O)[C@@]3(Cc3ccccc3)[C@H]2C1=O	none
O=c1c2c(nc3n1CCCCC3)-c1ccccc1CC21CCCCC1	RGS4 act -15.9 | RGS4 activ val 90.5 | M3R Ca counter 78.8
O=c1cc2c(n[nH]1)-c1ccccc1CC2	none
N=c1c2c(-c3ccccc3)c(-c3ccccc3)n(Cc3ccco3)c2ncn1Cc1ccccc1	RGS4 act -11 | RGS4 activ val 93 | M3R Ca counter 95
NC(=O)c1cc([N+](=O)[O-])ccc1NCc1cccc(N)c1	none (no result: RGS4 inh, RGS4 act)
CCN(Cc1ccccc1)Cc1ccc(OCc2ccccc2)cc1	RGS4 act -8.3 | RGS4 activ val 93 | M3R Ca counter 70
CCC(C)[C@H](NC(=O)[C@@H]1Cc2c([nH]c3ccccc23)C2c3ccccc3C(=O)N21)C(=O)NCC1CCCO1 (some centres undefined)	none
CCN1CCN(c2c(/C=C3\SC(=S)N(Cc4ccco4)C3=O)c(C)c(C#N)c(=O)n2C)CC1	none
Cc1cc2c3c([nH]c2cc1S(=O)(=O)NCc1ccc(CN2CCCCCC2)o1)CCCC3=O	RGS4 act -8.6 | RGS4 activ val 75 | M3R Ca counter 46
Cc1ccccc1OCC(=O)NC(=S)Nc1ccccc1N1CCN(S(C)(=O)=O)CC1	RGS4 act -9.1 | RGS4 activ val 62 | M3R Ca counter inactive
CCCC(=O)Nc1ccc(S(=O)(=O)Nc2cc(OC)ncn2)cc1	none (no result: MrgX1 agonist, MrgX1 allo act, MrgX1 antag)
CCOC(=O)c1ccc(CNCc2ccccc2)cc1	RGS4 act -12 | RGS4 activ val 87 | M3R Ca counter 29
Cc1ccc(S(=O)(=O)n2c(CN3CCCC(C)C3)nc3ccccc32)cc1 (centres undefined)	RGS4 act -10.5 | RGS4 activ val 60.0 | M3R Ca counter 83.8
CCC1=NN(C(=O)c2ccccc2O)C(O)(c2ccccc2)C1 (centres undefined)	none
Cc1c(NS(=O)(=O)c2cccc(C(=O)O)c2)c(=O)n(-c2ccccc2)n1C	none
CC(C)CCn1c(O)c(N=Nc2ccccn2)c2ccccc21	none
CCOC(=O)/C(C#N)=C\c1cn(C)c2ccccc12	none
CCOc1cc(-c2nnc(NC(=O)C3=COCCO3)o2)cc(OCC)c1OCC	none
CC(=O)N=c1sc2ccccc2n1C	none
CSc1nnc2c3cc(F)ccc3n(Cc3ccccc3)c2n1	none
O=C(c1cc(-c2ccncc2)nc2ccccc12)N1CCN(c2ccccc2O)CC1	none
O=c1[nH]nc(N2CCOCC2)c(=O)[nH]1	none
COCCSc1ccccc1C(=O)Nc1cc([N+](=O)[O-])ccc1OC	none
O=C1/C(=C/c2ccncc2)SC(=S)N1Cc1ccccc1	none
